Results: ChEMBL document CHEMBL4513216, “Probing the Open Global Health Chemical Diversity Library for Multistage-Active Starting Points for Next-Generation Antimalarials” (ACS Infect Dis, 2020)

Test: Toxicity liver stage against HepG2, at 10uM
Format: cell-based
Parameters: test concentration 10 uM, cell line HepG2-A16-CD81EGFP
Details: human, HepG2-A16-CD81EGFP cells; read-out: INHIBITION
How it was run: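 Uninfected HepG2-A16-CD81EGFP cells, 3 × 10^3 per well, 1536-well, plated on prespotted compound at 10 μM final, parasite-free screening media added to match infected plates; puromycin 10 μM positive, DMSO 0.5% negative; run in parallel with 48 h PbLuc assay at 37 °C, 5% CO2; viability by CellTiter-Glo luminescence, normalized to controls.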

Row | SMILES | cytotoxicity at 10 µM
1 | CN(C)C(=O)NCc1nnc2n1CCN(Cc1cccs1)C2 | -150%
2 | CN1CC(=O)N(c2cccc(F)c2)CC12CCN(Cc1ccco1)C2 (stereo not given) | 4.06%
3 | CCc1cnc2c(c1Nc1ccncc1)c(=O)n(C)c(=O)n2C | 1.86%
4 | Cn1ccnc1CN1CCC2(CC1)CN(CC1CC1)C(=O)CO2 | 1.7%
5 | COCCNC(=O)c1cc(OC)c2ccoc2c1 | -2.49%
6 | CCS(=O)(=O)N1CCN(C(=O)c2ccc(Cn3cc(Br)cn3)cc2)CC1 | -2.61%
7 | Cc1ncc(CNC(=O)c2nn(C)c3c2CS(=O)(=O)CC3)s1 | -2.44%
8 | Cc1cc(C(=O)N2CCOCC2c2nc(C)c[nH]2)nc(O)n1 (stereo not given) | 2.85%
9 | CCCN1CCCC(O)(c2nc(C)c(COc3ccccc3)s2)CC1 (stereo not given) | 2.27%
10 | CCn1ncc(C(=O)NCCc2nc(-c3ccncc3)n[nH]2)c1C | 6.87%
11 | CC(=O)N1CC(c2n[nH]c3ncccc23)C1 | 19.5%
12 | CC(C)c1nccn1-c1cncc(C2CCCN2Cc2cccnc2)n1 (stereo not given) | -6.27%
13 | CC(C)n1ccnc1CN1CCCC1c1cccc(-n2ccnc2)n1 (stereo not given) | -25.1%
14 | CC(=O)N1CCC(Cc2cncc(-c3c(C)n[nH]c3C)n2)C1 (stereo not given) | -19.4%
15 | COc1ccc(C2Nc3cc(Cl)ccc3C3=NCCN32)cc1O (stereo not given) | -31.1%
16 | O=C(Cc1ccsc1)N1CCCC(c2cc(C(F)F)n3ncnc3n2)C1 (stereo not given) | -20.7%
17 | COCCN1C(=O)CO[C@H]2CN(Cc3cccc(OC)c3F)C[C@@H]21 | -0.0572%
18 | Cc1nc(NC2CCCC2)cc(C2CCN2C(=O)c2ccccn2)n1 (stereo not given) | -4.39%
19 | CS(=O)(=O)c1snnc1C1CCN(Cc2ccc3nccnc3c2)CC1 | -6.14%
20 | CN1CCc2nc(C3CCCN(C(=O)CC4CCCCC4)C3)ncc2C1 (stereo not given) | -8.36%
21 | CC(=O)Nc1nc(C2CCN(C(C)=O)CC2)cs1 | 4.3%
22 | COCCCS(=O)(=O)N1CCN(C(C)(C)CO)CC1 | -6.46%

Row | SMILES | cytotoxicity at 10 µM
23 | COCCN(Cc1ccco1)c1ncc(C#N)cc1Cl | -2.66%
24 | CN1CCC(N(Cc2ccco2)S(=O)(=O)c2ccc(Cl)cc2)CC1 | -1.1%
25 | Cc1ccc(CN(c2cc(C)nc3nc(C(F)(F)F)nn23)C2CC2)cc1 | -4.12%
26 | CC(C)Cc1cc(C(=O)N2CCCN(c3cccnn3)CC2)[nH]n1 | -10.5%
27 | Cn1ccnc1C(=O)NCCS(=O)(=O)c1ccc(C(C)(C)C)cc1 | 3.62%
28 | COc1ccc(C(=O)NS(=O)(=O)c2cc(Cl)sc2Cl)cc1OC(F)F | -4.73%
29 | Cc1nc(CN2CCCC2Cn2cccn2)nc2ccccc12 (stereo not given) | -51.7%
30 | Cc1ccccc1C1(C(=O)N2CCOC(C)C2)CCOCC1 (stereo not given) | 5.33%
31 | COC(=O)C1CCN(C(=O)NCC(C)Cc2cccs2)CC1 (stereo not given) | -7.33%
32 | COCCCN(CCOC)C(=O)Nc1ccc(Br)cc1 | 6.66%
33 | Cc1nnc(CN2CCC(Oc3ccc(F)cc3)CC2)o1 | -11.8%
34 | O=C(NCC1CC1)C1CSCN1S(=O)(=O)c1cc(F)cc(F)c1 (stereo not given) | 6.35%
35 | Cc1csc(CNc2cccc(OCCN3CCCC3)c2)n1 | -4.49%
36 | FC(F)(F)c1c[nH]c(C2CCN(c3ncccn3)CC2)n1 | -5.1%
37 | CS(=O)(=O)NCCN1CCOC2(CCc3ccccc32)C1 (stereo not given) | -9.63%
38 | CCc1nc(C2CCCN2c2ncc(Br)cn2)no1 (stereo not given) | -0.36%
39 | Cc1cc(N2CCC(NC(C)Cc3ccsc3)CC2)nc(C)n1 (stereo not given) | -7.73%
40 | CC(NCCN1CCC(N(C)C)CC1)c1ccc(Cl)s1 (stereo not given) | 25.9%
41 | CN1CC(C(=O)NCCc2ccc3c(c2)OCCO3)CC1=O (stereo not given) | 5.51%
42 | CN(CCc1ccccc1)c1cnn(C)c(=O)c1Br | -7.22%
43 | COc1ccccc1CN(C)c1nc2c(cnn2C)c(=O)[nH]1 | 40.6%
44 | Cc1cc(CCC(=O)N2CCOCC2)ccc1Br | 12.5%

Row | SMILES | cytotoxicity at 10 µM
45 | O=C(NCCCc1ccc(O)cc1)C1(O)Cc2ccccc2C1 | 1.6%
46 | Cc1cn2c(=O)c(-c3ccnc(N[C@@H](C)CO)n3)cnc2s1 | -13.7%
47 | Cc1[nH]c2ccccc2c1-c1ccnc(NC[C@H](O)CO)n1 | 8.9%
48 | CCOC(=O)CCCNc1nc(C(C)(C)C)nc2c1cnn2C | -0.627%
49 | Cc1cccnc1CC(C)Nc1ncc(C)c(N(C)C)n1 (stereo not given) | 12.1%
50 | Cc1n[nH]c(C)c1-c1cc(-c2cc[nH]c2)nc(N)c1C#N | 2.41%
51 | CCC(C)N1CCC(Oc2ccc(C(=O)NCCN(C)C)cc2Cl)CC1 (stereo not given) | -2.09%
52 | Cc1cc(C)n(C2CN(C(=O)CN3C(=O)CSc4ccccc43)C2)n1 | -6.53%
53 | CCn1nc(C)c(CN2CCC(c3ccc(C(=O)O)cc3)C2)c1C (stereo not given) | 4.22%
54 | CC(C)Cc1cc(CNc2nc(-c3cccnc3)nc3c2CNC3)no1 | 1.95%
55 | Cc1ccccc1C(C(=O)NCCN1CCC(CO)CC1)N(C)C (stereo not given) | -4.5%
56 | COCc1cc(CN(C)C(C(=O)O)c2cc(C)c(OC)c(C)c2)n[nH]1 (stereo not given) | 1.07%
57 | CCC[C@H]1CN(Cc2cncn2C)C[C@@H]1NC(=O)C1(COC)CCC1 | -8.26%
58 | CC(C)NS(=O)(=O)c1cc(C(=O)O)cc(-n2cc3c(n2)CCC3)c1 | 3.19%
59 | CN(C)C(C(=O)N1CC(c2ccccn2)C1)c1ccc2c(c1)OCO2 (stereo not given) | 10.6%
60 | COC(=O)[C@]12CNC[C@H]1CN(Cc1nc(C)c[nH]1)C2 | 6.01%
61 | CC(=O)Nn1c(C)cc(CN2CCC(c3ccncc3)CC2)c1C | 4.61%
62 | CCc1cc(N(C)Cc2nonc2C)nc(N2CCOCC2)n1 | -8.07%
63 | OCCNc1cc(N2CCC(n3cc(C4CCCC4)nn3)CC2)ncn1 | -9.72%
64 | O=C(c1cn(CC(=O)N2CCCCCC2)c2ccccc12)C1CC1 | 13.6%
65 | Cc1ccc2oc(=O)n(CCC(=O)N3CCN(C)C(=O)C3)c2c1 | -15.6%
66 | CCCc1nc(C)cc(N2Cc3cnn(CCO)c3C2)n1 | -129%

Row | SMILES | cytotoxicity at 10 µM
67 | O=C(c1cccc(CO)n1)N1CCCC1c1nc2cc(F)ccc2[nH]1 (stereo not given) | -1.26%
68 | CCn1ncc(C(=O)N2CCN(CC3CCCO3)CC2)c1C (stereo not given) | -11.6%
69 | COCCNc1nc2c(c(NCCc3cccs3)n1)CCNCC2 | 3.96%
70 | CC(c1ccc(C(=O)NCCc2nc(N)cc(O)n2)o1)N1CCCCC1 (stereo not given) | -8.9%
71 | O=C1NC[C@@]2(C(=O)O)CN(Cc3cccc(Oc4ccccc4)c3)C[C@@H]12 | -5.65%
72 | COC1CCCN(c2nc(C)nc3c2CCN(Cc2ccco2)CC3)C1 (stereo not given) | 2.02%
73 | COc1ccc(N(c2ccc(C)cc2)c2ccc(C(=O)O)s2)cc1 | -3.75%
74 | Cc1nc(C2CCCN2CC(=O)Nc2c(C)n[nH]c2C)no1 (stereo not given) | 1.65%
75 | Cc1nnc(CN(C)C2CCCN(Cc3noc(C4CC4)n3)C2)o1 (stereo not given) | -2.51%
76 | Cn1ccnc1CN1CCCN(C(=O)c2ccc3ccccc3c2)CC1 | -8.66%
77 | CC(NC(=O)NCC1(c2ccc(Cl)cc2)CC1)c1nncn1C (stereo not given) | -3.25%
78 | COc1ccccc1C1(C(=O)NCCN2CCCCC2)CCOCC1 | -10.3%
79 | CCc1ccc(C(=O)O)cc1S(=O)(=O)Nc1ccc2c(c1)OCCO2 | -4.07%
80 | Cc1cnn(CCNCc2csc(-c3ncccn3)n2)c1 | -7.48%
81 | Cc1noc(CN2CCCC(Cn3nc(C)nc3C)C2)n1 (stereo not given) | -5.04%
82 | Cc1ccc(NC2CCN(C(=O)Cc3ccc(C)s3)CC2)nn1 | -3.75%
83 | Cc1nc(C)n(CC2CCCN2c2ncnc3ccsc23)n1 (stereo not given) | 7.61%
84 | OCCn1nccc1C1CCN(CCCOc2ccc(F)cc2)CC1 | -4.3%
85 | CCOc1ncccc1NC(=O)N1CCc2ccccc2C1 | -8.62%
86 | CC(=O)N1CCC(CN2CCN(Cc3nccn3C)C(C)C2)CC1 (stereo not given) | -15.4%
87 | Cc1ccc(-c2nnc(CN3CCc4cnc(C)nc4C3)o2)cc1 | -6.95%
88 | CCc1ccc(CCC(=O)N2CCOCC2c2ncon2)cc1 (stereo not given) | -3.78%

Row | SMILES | cytotoxicity at 10 µM
89 | Cc1cccc(-c2ccc(C(=O)NCC3CCOC3)c(=O)[nH]2)c1 (stereo not given) | -9.66%
90 | Cc1nn(C)c(N(C)C)c1CNCCNS(C)(=O)=O | -5.05%
91 | CCn1ccnc1CN1CCCN(C(=O)c2cccc(C#N)c2)CC1 | -12.2%
92 | COCC(c1cccc(C(F)(F)F)c1)N(C)C(=O)c1ccncc1 (stereo not given) | -14.6%
93 | Cc1noc(C)c1CC(=O)OCC(=O)N1CCc2sccc2C1 | -0.361%
94 | CCc1cc(C)c(C(=O)N2CCCC2CC(=O)c2cnn(C)c2)o1 (stereo not given) | 5.22%
95 | O=C(CCc1cccs1)N1CCC(N2CCNC2=O)CC1 | 5.37%
96 | c1cnnc(N2CCCC(NCc3ccc(-n4cccn4)cc3)C2)c1 (stereo not given) | 0.241%
97 | Cc1oc(-c2ccco2)nc1CC(=O)N1CCN(CC(C)(C)O)CC1 | 0.626%
98 | O=C(c1cc[nH]n1)N1CCC(Nc2cccnn2)CC1 | -0.529%
99 | CCN1CCCc2cc(-c3cncn3C(C)CN3CCOCC3)ccc21 (stereo not given) | 12.6%
100 | CN(C)CCN(C(=O)Cc1ccc2c(c1)OCCO2)C1CCN(C)CC1 | 2.16%
101 | O[C@]1(c2ccccn2)CC[C@@H]2CN(Cc3cccc4ncccc34)C[C@@H]21 | -2.09%
102 | CC(=O)N1CC(=O)N(c2ccccc2)CC12CCN(CC1CC1)C2 (stereo not given) | 4.45%
103 | Cn1nc(C2CCN(C(=O)Cc3ccsc3)CC2)c2cccnc21 | -4.9%
104 | Cc1ccc(C(=O)N2C[C@H]3CCCC(OCc4cccnc4)[C@H]3C2)cn1 (stereo not given in full) | 4.93%
105 | CC(C)c1nn(C)c(Cl)c1CNCc1ccc2c(c1)OCO2 | -1.77%
106 | Cc1nc(CN2CCOCC3(CCN(c4ncccn4)CC3)C2)cs1 | 14.9%
107 | Cc1noc([C@H]2C[C@@H]3CCN(CC4CCOCC4)C[C@H]3O2)n1 | -103%
108 | c1ccc(O[C@@H]2CN(Cc3nccs3)[C@@H]3CCCO[C@@H]32)nc1 | -8.52%
109 | Cc1ccc(CN2CCC(O)(Cn3ccc4ncccc43)CC2)o1 | -31.2%
110 | O=C(c1cccc(O)c1)N1CCC2(CCN2c2ncccn2)C1 (stereo not given) | -139%
